# Assay results as given in the EternaBench riboswitch data.
# Test system: MS2 coat protein
# Experiment: apparent Kd, MS2 coat protein; higher = weaker binding; RNA-MaP array; FMN 200 µM where present
# Summary of the method: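 Apparent Kd: the median of filtered binding-curve fits from single clusters. Designs were transcribed on Illumina sequencing-chip clusters by stalled E. coli RNA polymerase and titrated with SNAP-549-labelled MS2 coat protein from 0.7 or 1.5 nM, doubling to 3 µM, in 100 mM Tris-HCl pH 7.5, 80 mM KCl, 4 mM MgCl2, BSA, DTT, yeast tRNA and Tween-20. Each series ran without and then with constant ligand, and green signal was normalised to red-channel RNA signal and control-cluster median Fmax.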
# [1] = designed as: ON switch for flavin mononucleotide, no ligand
# [2] = ligand present: flavin mononucleotide, designed as: ON switch for flavin mononucleotide
# [3] = designed as: OFF switch for flavin mononucleotide, no ligand
# [4] = ligand present: flavin mononucleotide, designed as: OFF switch for flavin mononucleotide
Sequence,apparent Kd [1],apparent Kd [2],apparent Kd [3],apparent Kd [4]
CCACGUCACAUUUACAUGAGGAUCACCCAUGUCGAAAGACAUGAGGAUAUGCAUCCUAAUUGGAUGCAGAAGGCAUGGACGUGG,0.276 µM,0.274 µM,–,–
CCACUCGAGCAGAAGGCAAUGAGGGUUAUACAUUGAGGAUAUGCUACGUAUGUGGUACAUGAGGAUCACCCAUGUAGCCUAUCU,0.389 µM,0.0213 µM,–,–
CCAGACGUAGGAUAUACAUUUGGGUAAUCCCGCGGAAAGAUACAUGAGGAUCACCCAUGUAGAAGGGCGGUAAA,–,–,0.0311 µM,0.0211 µM
CCAGAGAUAUGAGGAUAUCGAGUGGAUAACACUCGAGAAGGCAUGUGAAAACAUGAGGAUCACCCAUGUAUGAUCUACUCUGGA,0.0506 µM,0.0238 µM,–,–
CCAGAUAUGUGAGGAUAUAUAGUGGAAUACACUAUAGAAGGUAUGUGAGAACAUGAGGAUCACCCAUGUCAUUGGUUAUCUGGA,0.0297 µM,0.0356 µM,–,–
CCAGCAACAUGAGGAUCACCCAUGUAGGAUAUCGCUAUUGUAAUCAUGAAACAUGAUUACAAUAGCGAGAAGGACAUAUGCUAA,–,–,0.00929 µM,0.0103 µM
CCAGCAACAUGAGGAUCACCCAUGUAGGAUAUCGCUAUUGUAAUCAUGAAACAUGAUUACAAUAGCGAGAAGGACAUAUGCUUU,–,–,0.011 µM,0.012 µM
CCAGCGAGUGUGAGGAUAUGCUGGUCCUUGGAUCAGCAGAAGGCACAUGAGGAUCACCCAUGUGAAAACGUUGG,–,–,0.0288 µM,0.179 µM
CCAGGCUGUGUGAGGAUAUGCUGGUCCUUGGAUCAGCAGAAGGCACAUGAGGAUCACCCAUGUGAGUAGCUUGG,–,–,0.0162 µM,0.0622 µM
CCAGGCUUCGAGAAGGACAUGAGGAUCACCCAUGUGCGUGUAAAACAGCCAAAAGGCUGCAUCAUGUAGGAUAUCGGAGUCUGC,–,–,0.275 µM,0.0955 µM
CCAGUGUCAGGAUAUAUCACAAAGAACCCAACCGGGCUUUGGUAGAAGGGACAUGAGGAUCACCCAUGUUGUUU,–,–,0.0309 µM,0.044 µM
CCAUAAAAGAUCCAAAUUUACAACAUGAGGAUCACCCAUGUGCAGGAUAUCGUGAAAGUAAAAUACGAGAAGGGCAAGAACUGC,–,–,0.3 µM,0.362 µM
CCAUAAAAGAUCCAAUUUUACAACAUGAGGAUCACCCAUGUGCAGGAUAUCGUGAAAGUAAAAUACGAGAAGGGCAAGAACUGC,–,–,0.265 µM,0.246 µM
CCAUAAAGGUAGGAUAUCGAUUUUAAUUAAUAUCGAGAAGGGUCAACAUGAGGAUCACCCAUGUCAGCAUGUAA,–,–,0.0609 µM,0.0587 µM
CCAUGACAAAGUCAUGGAAUACGAACAUGAGGAUCACCCAUGUAGGAUAUGCUACUCAAAGAGUAGCAGAAGGACAUGUGUCUU,–,–,0.0299 µM,0.156 µM
CCAUGCGGAUGAGGAUAUUCAUUCAUGAGGAUAGAAGAAGGCGUACAUGAGGAUCACCCAUGUAUACACAUGAGGAUCCCUUAC,–,–,0.385 µM,0.372 µM
CCCAAACUUGGGCUUGGCGGUGCAUAGGAUAUCCUUGGACAUGAGGAUCACCCAUGUACAACUGUGGAGAAGGGUGCAGGGCCU,0.0312 µM,0.00861 µM,–,–
CCCACGAAAGUCGAACGAUGAUGGAGAAGGACAAUAACAUGACAUGAGGAUCACCCAUGUGCCAUGUAGGAUAUCCAUCAUGGG,–,–,0.00749 µM,0.00678 µM
CCCACGAAAGUCGAACGAUGUAGCAGAAGGACAAUAACAUGACAUGAGGAUCACCCAUGUGCCAUGUAGGAUAUGCUACAUGGG,–,–,0.00824 µM,0.00714 µM

Sequence,apparent Kd [1],apparent Kd [2],apparent Kd [3],apparent Kd [4]
CCCACGUGUGCAGGAUAUCCCACGAGCACAACAUGAGGAUCACCCAUGUACCUGAGUCUCGGAACGGAGAAGGGUACAUGUUAU,0.0724 µM,0.0691 µM,–,–
CCCGACUAGAAGUCGGUACGGAGGAGAAGGCGCCUCCUGGGUCCACAUGAGGAUCACCCAUGUGGCGAGGAUAUCCUCAGUUUU,–,–,0.0142 µM,0.074 µM
CCCGAGUUAGGAUAUCGGACUGGCCCGCACAGGCUAGCAAUUGAGAAGGAACAUGAGGAUCACCCAUGUGAGUA,–,–,0.0242 µM,0.0616 µM
CCCGCCCGCCCGCACGCGGAGCGACGAGAAGGUACACAUGAGGAUCACCCAUGUCGAGUGGGAGGUAAGGAUAUUGGACGGCGG,0.106 µM,0.0933 µM,–,–
CCCGUGUUAGGAUAUACGGCACACCCACAAACGGGUAUAUAGUAGAAGGAACAUGAGGAUCACCCAUGUAAAAC,–,–,0.0202 µM,0.0465 µM
CCCUCACAUGAGGAUCACCCAUGUCAGGAUAUCUAGUCAGACAGUAUAGCACUGCUGAAGAGAAGGGACGUAAA,–,–,0.0164 µM,0.02 µM
CCCUCACAUGAGGAUCACCCAUGUCAGGAUAUCUAGUCAGACAGUGUAGCACUGCUGAAGAGAAGGGACGUAAA,–,–,0.0169 µM,0.0194 µM
CCCUGAUCGAGAGGUAGGAGUGGUAGAAGGCGACCGGUGCCAGAUGACAUGAGGAUCACCCAUGUCGAGGAUAUACCACAGAAU,–,–,0.0076 µM,0.0115 µM
CCGAAACCUCAGAAGGACCACAUGAGGAUCACCCAUGUCAAGCAAAACGGUAGGAUAUGAGGGAAAAGUCAAUAUACCCGACAG,0.0113 µM,0.0049 µM,–,–
CCGAAUAUGCAGGAUAUCGUAUAGGAAACUAUACGAGAAGGGUAAACAUGAGGAUCACCCAUGUUCCUUAACGG,–,–,0.0208 µM,0.0192 µM
CCGCAAAUGGAGGAUAUCGUAUCGGAUACGAUACGAGAAGGCUAAACAUGAGGAUCACCCAUGUGUCCUAGCGG,–,–,0.014 µM,0.0155 µM
CCGGAAAUGCAGGAUAUCGUAUCGGAUACGAUACGAGAAGGGUAUACAUGAGGAUCACCCAUGUGUCCUCCCGG,–,–,0.0383 µM,0.109 µM
CCGGAUAUGCAGGAUAUCGUAUCGGAUACGAUACGAGAAGGGUAUACAUGAGGAUCACCCAUGUGUCCUACCGG,–,–,0.0228 µM,0.0315 µM
CCGGCGGGAGGAUAUACAUGAGGAUCACCCAUGUGCUUCAGCUAGGAGACUAGCAUUGGUAGAAGGCCCGCCGG,–,–,0.019 µM,0.16 µM
CCGGGCUAGGAGAAGGGCUAGAGUGUGAUAUAUUUGCCCGCGAGCACAUGAGGAUCACCCAUGUAGCAGGAUAUCCAAGCCGGU,–,–,0.00725 µM,0.0212 µM
CCGUAGUACUGGGAUCCGGGCCUACAUGAGGAUCACCCAUGUCAGGAUAUACGCGAGAUAAAUACGUAGAAGGGACACAGAUGA,–,–,0.0197 µM,0.0331 µM
CCUAAACAUGAGGAUCACCCAUGUGAGGAUAUGAUGCGAAUAAAGAAAGAAGAAAGCAUCAGAAGGCACAUAGG,–,–,0.173 µM,0.27 µM
CCUAAGCGAAUCAAGAUGGAUAGAACAUGAGGAUCACCCAUGUAGGAUAUGCUACACAAAGUGUAGCAGAAGGACAAGCUUAGG,–,–,0.0259 µM,0.0405 µM
CCUAAGGAGGCAGGAUAUAGUGUGGUGGCCGGGCUCCCACGGCGAGCGGCACUAGAAGGGUCGUUACAUGAGGAUCACCCAUGU,0.0127 µM,0.0116 µM,–,–

Sequence,apparent Kd [1],apparent Kd [2],apparent Kd [3],apparent Kd [4]
CCUAGAUAGGGAGGAUAUCACGACCAUCCCGGCGAUCCAACUACAUGAGGAUCACCCAUGUGGUGUGAGAAGGCCCAAUAAUAG,–,–,0.22 µM,0.0754 µM
CCUAGUCACUCACAUGAGGAUCACCCAUGUCGGUGCCGCCGACAGGAUAUCUAAAUGUAAAAUCUAGAGAAGGGUCGAACCAUC,0.455 µM,0.609 µM,–,–
CCUAGUUGGUAAGGAUAUCCUACACUAUUCUGACCCGUGCAAGCUACAUGAGGAUCACCCAUGUAGGAGAAGGUGCGUCAACGU,–,–,0.00697 µM,0.00682 µM
CCUCCACAUGAGGAUCACCCAUGUCAGGAUAUCGUGUGUGCUUUUUCGGUCUUUCGUGCGAGAAGGGACGUCUG,–,–,0.0276 µM,0.0267 µM
CCUCCACAUUAGGAUAUCGUCACAGAAAUGUGACGAGAAGGAAUGACAUGAGGAUCACCCAUGUUAACGUGAUG,–,–,0.0344 µM,0.195 µM
CCUCCGUAUGAGGAUAUCGUCCAGGAAACUGGACGAGAAGGCAUGACAUGAGGAUCACCCAUGUUAACGUGAUG,–,–,0.0198 µM,0.0521 µM
CCUCGACAUGAGGAUCACCCAUGUCAGGAUAUUGUGUCUCGGGUUUUUUACCGUUAGGCAAGAAGGGAUGUGUG,–,–,0.0221 µM,0.0232 µM
CCUCGGUAGACAGGAUAUCCUUACAUGAGGAUCACCCAUGUAGCAAGACAUGGAGAAGGGUCACUGUGGGUAAAAGCGCAUAUC,0.225 µM,0.014 µM,–,–
CCUCUACAUGAGGAUCACCCAUGUGAGGAUAUCUCGGAGCAGCCAAUUAAAGCGCUCCAGAGAAGGCACGUGUA,–,–,0.0179 µM,0.0252 µM
CCUCUACAUGAGGAUCACCCAUGUGAGGAUAUGCGAGGCGCGCCCGAUAGGCGCGCCGGUAGAAGGCAUGUGGU,–,–,0.0235 µM,0.0505 µM
CCUGAGUCAGGAUAUUGUACCAGUCUAAAACCAGACUGACCCAAGAAGGGACAUGAGGAUCACCCAUGUGAAAA,–,–,0.0302 µM,0.0255 µM
CCUGUGUGAGGAUAUCUACGCCAUGUCUUUGACAUGGCGCAAGAGAAGGCACAUGAGGAUCACCCAUGUACUUC,–,–,0.0226 µM,0.135 µM
CCUUCGUGAGGAUAUCAUAGACAGCUCUCAGAAAUGGUCAAUGAGAAGGCACAUGAGGAUCACCCAUGUGGGUC,–,–,0.0563 µM,0.198 µM
CCUUUACAUGAGGAUCACCCAUGUCAGGAUAUCCUGUUGUGUUGUCUCGGGCGACACAUGAGCCAGGAGAAGGGACGAAGGGAA,–,–,0.0417 µM,0.0681 µM
CGAAGUACGUAAGGAUAUACCGUGAGGACAACGGUAGAAGGUACAACAACAUGAGGAUCACCCAUGUGGACCUCUCGGCGUUGU,–,–,0.394 µM,0.617 µM
CGAGAAAUCGUAGGAUAUGGUGAUGUACAUGAGGAUCACCCAUGUCCGUCUUCUCUCACAAGAUGCCAGAAGGACGAUUUCUGG,0.712 µM,0.122 µM,–,–
CGAGGACAUGAGGAUCACCCAUGUAGCUACAAAAUGCAGCGACAGGAUAUCCUCUGGUUCCCAUAGGAGAAGGGUCAAACCUUG,0.0268 µM,0.0475 µM,–,–
CGAGGUGGAGUGAGGAUAUCGUGUUCGAAAGAACGUGAGAAGGCACAUGAGGAUCACCCAUGUGAUUCAGCUCG,–,–,0.0246 µM,0.0694 µM
